In ChEMBL document CHEMBL5058577, “EUbOPEN Chemogenomics Library 2 (Multiplex)” (2022):

System: U2OS
Test: Multiplex assay against U2OS
Format: toxicity, cell-based
Details: human
Procedure, shortened: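 Cells stained live at seeding with Hoechst33342, BioTracker Green Microtubule Cytoskeleton Dye, MitoTracker Red and Annexin V Alexa Fluor 680 were imaged on a CQ1 microscope at 37°C and 5% CO2 after compound addition. Their classification by CellPathfinder machine-learning gating ran from Hoechst high-intensity objects versus normal cells, to healthy, pyknosed or fragmented nuclei among normal cells, to mitotic or apoptotic among pyknosed cells. Tubulin, mitochondrial-mass and membrane-permeability phenotypes are per cents of healthy-nucleus cells.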

[1] = 12 h, 1 µM, compound concentration 1 uM, replicate 1
[2] = 12 h, 1 µM, compound concentration 1 uM, replicate 2
[3] = 12 h, 10 µM, compound concentration 10 uM, replicate 1
[4] = 12 h, 10 µM, compound concentration 10 uM, replicate 2
[5] = 24 h, 1 µM, compound concentration 1 uM, replicate 1
[6] = 24 h, 1 µM, compound concentration 1 uM, replicate 2
[7] = 24 h, 10 µM, compound concentration 10 uM, replicate 1
[8] = 24 h, 10 µM, compound concentration 10 uM, replicate 2
[9] = 48 h, 1 µM, compound concentration 1 uM, replicate 1
[10] = 48 h, 1 µM, compound concentration 1 uM, replicate 2
[11] = 48 h, 10 µM, compound concentration 10 uM, replicate 1
[12] = 48 h, 10 µM, compound concentration 10 uM, replicate 2

CCn1c(-c2nc3cc(C(=O)N4CCCC(N)C4)ccc3n2C)cc2ccccc21.Cl (stereo unspecified)
Population Apoptotic (%) [1]: 61% | Population Fragmented Nuclei (%) [1]: 22% | Population Healthy Nuclei (%) [1]: 67% | Population Hoechst High Intensity Objects (%) [1]: 0% | Population Membrane Permeable-Phenotype (%) [1]: 4% | Population Mitochondria Different-Phenotype (%) [1]: 3% | Population Mitotic Cells (%) [1]: 38% | Population Normal (%) [1]: 99% | Population Pyknosed Nuclei (%) [1]: 9% | Population Tubulin-Different-Phenotype (%) [1]: 2% | Total Cell Count [1]: 213 | Population Apoptotic (%) [2]: 100% | Population Fragmented Nuclei (%) [2]: 18% | Population Healthy Nuclei (%) [2]: 77% | Population Hoechst High Intensity Objects (%) [2]: 5% | Population Membrane Permeable-Phenotype (%) [2]: 15% | Population Mitochondria Different-Phenotype (%) [2]: 18% | Population Mitotic Cells (%) [2]: 0% | Population Normal (%) [2]: 94% | Population Pyknosed Nuclei (%) [2]: 3% | Population Tubulin-Different-Phenotype (%) [2]: 13% | Total Cell Count [2]: 90 | Population Apoptotic (%) [3]: 48% | Population Fragmented Nuclei (%) [3]: 24% | Population Healthy Nuclei (%) [3]: 56% | Population Hoechst High Intensity Objects (%) [3]: 2% | Population Membrane Permeable-Phenotype (%) [3]: 34% | Population Mitochondria Different-Phenotype (%) [3]: 29% | Population Mitotic Cells (%) [3]: 51% | Population Normal (%) [3]: 97% | Population Pyknosed Nuclei (%) [3]: 19% | Population Tubulin-Different-Phenotype (%) [3]: 27% | Total Cell Count [3]: 277 | Population Apoptotic (%) [4]: 54% | Population Fragmented Nuclei (%) [4]: 21% | Population Healthy Nuclei (%) [4]: 60% | Population Hoechst High Intensity Objects (%) [4]: 1% | Population Membrane Permeable-Phenotype (%) [4]: 25% | Population Mitochondria Different-Phenotype (%) [4]: 55% | Population Mitotic Cells (%) [4]: 45% | Population Normal (%) [4]: 98% | Population Pyknosed Nuclei (%) [4]: 18% | Population Tubulin-Different-Phenotype (%) [4]: 48% | Total Cell Count [4]: 135 | Population Apoptotic (%) [5]: 82% | Population Fragmented Nuclei (%) [5]: 22% | Population Healthy Nuclei (%) [5]: 68% | Population Hoechst High Intensity Objects (%) [5]: 1% | Population Membrane Permeable-Phenotype (%) [5]: 6% | Population Mitochondria Different-Phenotype (%) [5]: 3% | Population Mitotic Cells (%) [5]: 17% | Population Normal (%) [5]: 98% | Population Pyknosed Nuclei (%) [5]: 9% | Population Tubulin-Different-Phenotype (%) [5]: 3% | Total Cell Count [5]: 249 | Population Apoptotic (%) [6]: 66% | Population Fragmented Nuclei (%) [6]: 25% | Population Hoechst High Intensity Objects (%) [6]: 3% | Population Membrane Permeable-Phenotype (%) [6]: 14% | Population Mitochondria Different-Phenotype (%) [6]: 13% | Population Mitotic Cells (%) [6]: 33% | Population Normal (%) [6]: 96% | Population Pyknosed Nuclei (%) [6]: 5% | Population Tubulin-Different-Phenotype (%) [6]: 13% | Total Cell Count [6]: 112 | Population Apoptotic (%) [7]: 62% | Population Fragmented Nuclei (%) [7]: 27% | Population Healthy Nuclei (%) [7]: 54% | Population Hoechst High Intensity Objects (%) [7]: 2% | Population Membrane Permeable-Phenotype (%) [7]: 16% | Population Mitochondria Different-Phenotype (%) [7]: 34% | Population Mitotic Cells (%) [7]: 38% | Population Normal (%) [7]: 97% | Population Pyknosed Nuclei (%) [7]: 17% | Population Tubulin-Different-Phenotype (%) [7]: 11% | Total Cell Count [7]: 288 | Population Apoptotic (%) [8]: 73% | Population Fragmented Nuclei (%) [8]: 19% | Population Healthy Nuclei (%) [8]: 64% | Population Hoechst High Intensity Objects (%) [8]: 3% | Population Membrane Permeable-Phenotype (%) [8]: 20% | Population Mitochondria Different-Phenotype (%) [8]: 53% | Population Mitotic Cells (%) [8]: 26% | Population Normal (%) [8]: 96% | Population Pyknosed Nuclei (%) [8]: 16% | Population Tubulin-Different-Phenotype (%) [8]: 26% | Total Cell Count [8]: 146 | Population Apoptotic (%) [9]: 75% | Population Fragmented Nuclei (%) [9]: 16% | Population Healthy Nuclei (%) [9]: 76% | Population Hoechst High Intensity Objects (%) [9]: 2% | Population Membrane Permeable-Phenotype (%) [9]: 8% | Population Mitochondria Different-Phenotype (%) [9]: 3% | Population Mitotic Cells (%) [9]: 25% | Population Normal (%) [9]: 97% | Population Pyknosed Nuclei (%) [9]: 6% | Population Tubulin-Different-Phenotype (%) [9]: 5% | Total Cell Count [9]: 354 | Population Apoptotic (%) [10]: 70% | Population Fragmented Nuclei (%) [10]: 22% | Population Healthy Nuclei (%) [10]: 70% | Population Hoechst High Intensity Objects (%) [10]: 4% | Population Membrane Permeable-Phenotype (%) [10]: 10% | Population Mitochondria Different-Phenotype (%) [10]: 9% | Population Mitotic Cells (%) [10]: 30% | Population Normal (%) [10]: 95% | Population Pyknosed Nuclei (%) [10]: 7% | Population Tubulin-Different-Phenotype (%) [10]: 8% | Total Cell Count [10]: 145 | Population Apoptotic (%) [11]: 78% | Population Fragmented Nuclei (%) [11]: 26% | Population Healthy Nuclei (%) [11]: 53% | Population Hoechst High Intensity Objects (%) [11]: 5% | Population Membrane Permeable-Phenotype (%) [11]: 23% | Population Mitochondria Different-Phenotype (%) [11]: 22% | Population Mitotic Cells (%) [11]: 21% | Population Normal (%) [11]: 94% | Population Pyknosed Nuclei (%) [11]: 19% | Population Tubulin-Different-Phenotype (%) [11]: 11% | Total Cell Count [11]: 353 | Population Apoptotic (%) [12]: 77% | Population Fragmented Nuclei (%) [12]: 18% | Population Healthy Nuclei (%) [12]: 64% | Population Hoechst High Intensity Objects (%) [12]: 6% | Population Membrane Permeable-Phenotype (%) [12]: 24% | Population Mitochondria Different-Phenotype (%) [12]: 39% | Population Mitotic Cells (%) [12]: 22% | Population Normal (%) [12]: 93% | Population Pyknosed Nuclei (%) [12]: 16% | Population Tubulin-Different-Phenotype (%) [12]: 19% | Total Cell Count [12]: 173
